# Rad51 HR inh: human RAD51 strand exchange inhibitors, primary screen, biochemical, fluorescence; DNA repair protein RAD51 homolog 1 (Homo sapiens), Q06609; actives 0.085% (n = 200,000); AID 1385, 2008; hRad51 DNA strand exchange, fluorescence dequenching; inhibition, % at 10 µM;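 active means inhibition above 40% at the single screening dose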;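 further: 0% = DMSO control wells and 100% = blanks with heterologous ssDNA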
# Target sequence (Q06609 whole entry, looked up): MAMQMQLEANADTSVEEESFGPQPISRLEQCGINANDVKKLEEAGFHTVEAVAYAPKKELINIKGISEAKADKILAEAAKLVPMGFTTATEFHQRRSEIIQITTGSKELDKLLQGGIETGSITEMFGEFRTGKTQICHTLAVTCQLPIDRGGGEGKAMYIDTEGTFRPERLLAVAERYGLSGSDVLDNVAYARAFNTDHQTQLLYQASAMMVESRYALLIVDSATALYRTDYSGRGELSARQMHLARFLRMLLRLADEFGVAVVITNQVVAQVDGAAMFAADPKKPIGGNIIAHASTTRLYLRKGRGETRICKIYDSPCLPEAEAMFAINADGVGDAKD
#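 Test system: preformed human Rad51 ssDNA filaments. Compound dosing: single dose, 10 µM final compound. Incubation: filaments 15 min 37 °C, then compound 30 min. Technique: FRET fluorescence dequenching, excitation 485 nm, emission 520 nm. Read-out basis: percent inhibition from fluorescence, normalised to plate control and blank means. Benchmarks: plate controls and plate blanks.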
# PMI act hi M6P: human PMI activators, high substrate, primary screen, biochemical, fluorescence intensity, near-saturating mannose 6-phosphate; actives 0.34% (n = 190,000); coupled PMI enzyme assay, resazurin fluorescence, 20 min; stronger effect = higher value; 1 = untreated enzyme, 0 = substrate-free blank; activation factor at 20 µM;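 active means activation factor of 2 or more at 20 µM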
#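 Test system: human PMI in coupled enzyme assay; Input: PMI at 15 ng/mL final; Medium: HEPES buffer, pH 7.4; Schedule: 20 min incubation at room temperature; Technique: resorufin fluorescence at Ex 544/Em 590 nm; Compound: 20 µM single dose; Probe or stimulus: Near-saturating mannose-6-phosphate, 1.0 mM.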
# Lmaj promast: Leishmania major promastigote growth inhibition, primary screen | Leishmania major promastigotes, resazurin fluorescence viability | inhibition, % at 10 µM | actives 9% (n = 200,000); in the data active means inhibition above about 50%;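 further: promastigotes grown with compound for 44 hours at 28 °C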
# PMI activator: activators of human PMI, primary screen, biochemical, fluorescence intensity, near-Km mannose 6-phosphate; Mannose-6-phosphate isomerase (Homo sapiens), P34949; purified human PMI, coupled resazurin fluorescence, 20 min; stronger effect = higher value; 1 = vehicle control, 0 substrate-free wells; activation factor at 20 µM; actives 0.005% (n = 190,000);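 active means activation factor of 2 or more at 20 µM, relative to plate controls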
# WT yeast gro inh: growth inhibition of WT strain, primary screen, mitochondrial fusion inhibitor project, WT and mutant strains, chemical genetic | mitochondrial fusion phenotypic screen | inhibition, % at 10 µM | actives 2.1% (n = 190,000) | AID 1362, 2008; in the data active means inhibition above about 58%; tested in S. cerevisiae
# Calpain2 inh: inhibitors of pig calpain II, primary screen, biochemical, fluorogenic peptide substrate, 1536-well; AID 1236, 2008; inhibition, % at 16 µM; purified calpain II, 30 min; actives 0.37% (n = 220,000);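 active means inhibition above about 50%, limit read from the data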
# Active calls of the source: *; i = inactive; · = no result shown. Rows were chosen to be rich in hits. Some 9.8% of all compounds tested hit in one or more screens of this group.
SMILES,Rad51 HR inh,PMI act hi M6P,Lmaj promast,PMI activator,WT yeast gro inh,Calpain2 inh
Cc1ccc(S(=O)(=O)NCc2ccncc2)c(C)c1C,12,·,-2,·,-6,-23
CCc1ccc2c(c1)/C(=C/C(=O)c1cccs1)C(=O)N2,0,0.9,101*,0.9,81,9
COc1ccc(CC(=O)Nc2ccc3c(c2)CCC3)cc1OC,3,0.9,0,0.9,-17,-17
CC(C)(C)CC(=O)Nc1cc(S(=O)(=O)N2CCCCCC2)ccc1Cl,·,1,5,1,15,2
COc1cccc(NC(=O)c2cc(CN3C(=O)c4ccccc4C3=O)ccc2OC)c1,-2,1,89*,1,10,32
COc1ccccc1N(CC(O)Cn1c2ccccc2c2ccccc21)S(=O)(=O)c1ccccc1 (centres undefined),21,0.8,54*,0.8,28,-55
CCn1c(NCc2ccc3c(c2)OCO3)nc2ccccc21,-2,1,78*,1.1,11,13
COc1ccc(S(=O)(=O)N=C2C=C(C)C(=O)C(C)=C2)cc1,-2,0.4,-3,0.6,48,-14
O=c1cc(-c2ccccc2)nc2c(-c3ccccc3)c(C(F)(F)F)[nH]n12,·,·,·,·,·,-7
CC[n+]1c(/C=C/c2c[nH]c3ccccc23)ccc2cc(C)ccc21,·,0.6,100*,0.4,76*,48
CC12C(=O)N(c3ccc(OC(=O)c4ccco4)cc3)C(=O)C1C1c3ccccc3C2c2ccccc21 (centres undefined),12,0.9,58*,0.9,4,26
CCOc1ccc(NC(=O)CC2C(=O)N(c3cccc(OC)c3)C(=O)N2CCOC)cc1 (centres undefined),5,·,·,·,·,-4
COc1ccc(C(CC(=O)O)NS(=O)(=O)c2ccc(C)cc2)cc1OC (centres undefined),8,1,1,1,-20,-11
CCNC(=S)NNC(=O)c1cc(-c2cc(C)ccc2C)nc2ccccc12,-4,0.9,1,1.2,-27,9
CNc1ccc2nnc(C(F)(F)C(F)(F)C(F)(F)F)n2n1,-7,1.1,-7,1,-3,5
CCC(=O)NC(=S)NNC(=O)c1ccc([N+](=O)[O-])cc1,-1,0.9,97*,0.8,-11,10
COc1cccc(N/C(SCc2cccc([N+](=O)[O-])c2)=C(/C#N)C(=O)NCc2cccs2)c1,-35,0.9,87*,1,13,15
O=C(CSc1nnc(-c2cnccn2)n1Cc1ccco1)c1ccccc1,-1,1,3,1.1,99*,-35
Cc1ccccc1NC(=O)CN1C(=S)NC(C)(C)CC1C (centres undefined),-10,1.1,53*,1,17,28
Cc1noc(C)c1C(c1ccccc1)c1ccccc1,-2,0.9,2,0.9,45,12
O=C1CC(c2ccc(Cl)c([N+](=O)[O-])c2)c2ccc3ccccc3c2N1 (centres undefined),2,1,100*,1,18,-20
c1ccc(-n2cc(CN3CCCC(CN4CCCC4)C3)c(-c3ccc4c(c3)OCO4)n2)cc1 (centres undefined),1,1,100*,1,-10,-28
CCCCCCNCc1cccc(Br)c1,2,1,54*,1,21,14
c1ccc(-c2noc(CN3CCN(C(c4ccccc4)c4ccccc4)CC3)n2)cc1,-1,0.9,4,0.9,75*,9
Cc1c(C(=O)N2CCOCC2)cc(C(C)(C)C)n1-c1ccccc1,-16,·,·,·,·,-8
SMILES,Rad51 HR inh,PMI act hi M6P,Lmaj promast,PMI activator,WT yeast gro inh,Calpain2 inh
Cc1ccc(Cl)cc1Nc1nc(-c2sc(NC(=O)c3ccco3)nc2C)cs1,-4,0.7,50,0.8,28,-126
CCOC(=O)c1c(NC(=O)CSc2nnc(-c3c[nH]c4ccccc34)n2CC)sc2c1CCCC2,7,1,55*,0.9,7,-49
CCn1c(Sc2nc(C)nc3scc(-c4cccs4)c23)n[nH]c1=O,5,1,30,1,82*,-31
COc1ccc(-n2c(C)cc(/C=C3\C(=O)NN(c4ccccc4)C3=O)c2C)cc1,4,0.9,-1,0.9,-4,-49
CCN(CC)C1=NS(=O)(=O)c2cc([N+](=O)[O-])ccc21,-4,1.2,100*,1.3,-16,9
COc1cc(/C=C2\SC(=O)N(Cc3ccc(F)cc3)C2=O)cc([N+](=O)[O-])c1O,·,1,-4,0.9,62*,-9
COc1cc(/C=N/NC(=O)c2cccnc2)ccc1OS(=O)(=O)c1ccc(F)cc1,-1,0.9,1,0.9,-4,-33
COC1(OC)C(/C=C/c2ccc(Cl)cc2)C(C#N)(C#N)C1(OC)OC (centres undefined),-3,1.1,85*,1.1,-8,-35
CC(=O)N(C)c1ccc(N=Nc2c(C)[nH]n(C(N)=S)c2=O)cc1,-5,1,18,1,23,14
O=C(N/N=C/c1c(Cl)[nH]c2ccccc12)c1ccc2c(c1)OCCO2,-1,·,·,·,·,-13
Fc1ccccc1-c1nc2c(s1)CCc1onc(-c3ccc(Br)cc3)c1-2,1,·,·,·,·,·
Cc1ccc(NC(=O)COC(=O)Cc2ccsc2)c(C)c1,4,1,1,0.9,-8,5
N#C/C(=C(/O)Cc1ccccc1)P(=O)(c1ccccc1)c1ccccc1,-16,·,·,·,·,-6
Cc1ccc2nsnc2c1NS(=O)(=O)c1c(C)ccc2nsnc12,-4,0.7,-4,0.9,·,20
c1ccc(Oc2ccc(-c3ccnc4ncnn34)cc2)cc1,-79,1,-2,1.1,-5,68*
COc1ccc(C)cc1S(=O)(=O)N(CC(=O)NCc1ccc(Cl)cc1)Cc1ccccc1,-5,0.9,99*,0.9,49,21
CCCC(=O)Nc1ccc(NC(=O)c2cccs2)cn1,5,1,3,1,2,13
CC1=CC(C)(C)Nc2ccc(OC(=O)CN3C(=O)CCC3=O)cc21,-3,0.9,100*,0.8,-16,-441
CCc1ccc2ncc(S(=O)(=O)c3ccc(C)c(C)c3)c(N3CCCC3)c2c1,0,0.8,30,0.8,72*,30
Cc1cc(NS(=O)(=O)c2ccc(NC(=S)NC(=O)c3ccc(C(C)(C)C)cc3)cc2)no1,-28,0.9,11,0.9,3,63*
O=S(=O)(NCC(c1ccco1)N1CCOCC1)c1ccc(Cl)cc1 (centres undefined),5,1,-4,1,-25,-15
CCCC(=O)NC(c1ccc(OC)c(OC)c1)c1cc(Cl)c2cccnc2c1O (centres undefined),-10,0.5,99*,0.9,-2,-12

# Screens (PubChem BioAssay)
